Assay results published in publication PMC11522000 (Nature Microbiology, 2024).
pIC50: −log10 of the molar value.

Legend:
Plasma protein binding = assay type: in vitro ADME; conditions: rat
TK6 cells = assay: In vitro micronucleus test in TK6 cells; assay type: cell-based
Lipophilicity = assay type: physicochemical
[1] = Stability in intestinal S9 fraction; assay type: in vitro ADME; conditions: human
Outline: (§1)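 Test compound added to intestinal S9 fraction of each species to start the reaction. Incubated in a shaking water bath at 37 °C, with samples taken at sequential timepoints. Samples quenched with ice-cold acetonitrile and analysed by LC-MS/MS. Half-life calculated from the rate of parent compound depletion.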

C. parvum [2] = assay: DNA synthesis; assay type: cell-based, Cryptosporidium parvum; conditions: compound at 3 h post infection, EdU at 9 h
Outline: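 HCT-8 cells were seeded at 5,000–25,000 per well on fibronectin-coated glass-bottom plates to reach 90–100% confluence, then infected with triggered oocysts. After 3 h at 37 °C, test compound or controls were added (DMSO neutral, cladosporin active) and incubation continued to about 9 h post infection. EdU was detected, vacuoles stained with VVL and nuclei with Hoechst, and wells imaged with a 40x objective.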

[3] = 2 weeks GLP dog toxicology study with toxicokinetics; assay type: in vivo; conditions: for AUC(0-t): AUC0-8, dog
[4] = Stability in intestinal S9 fraction; assay type: in vitro ADME, calf; conditions: bovine
Outline: as §1

[5] = test system: MDR-transfected MDCK cells; assay: MDCK MDR1 permeability and efflux; assay type: in vitro ADME; conditions: MDCK MDR1, basolateral to apical
hCav1.2 = hCav1.2 (Homo sapiens, UniProt Q13936); assay: Patch clamp Cav1.2 Quattro; assay type: cell-based
Outline: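 Each channel was stably expressed in HEK293 cells and tested by patch clamp with a 7-point concentration-response.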

Cytotoxicity assay = assay type: cell-based, human; conditions: human, HepG2 cells (ATCC CRL-10741), HepG2 CC50, 96 h
[6] = In vivo pharmacokinetic analysis; design: species or system mouse
Outline: (§2)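 Animals were male C57BL/6 mice (8–10 weeks), Wistar rats (8–10 weeks) and beagle dogs (12–14 weeks). Each received oral and i.v. doses, with plasma sampling for PK parameters.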

C. parvum [7] = assay: Neonatal calf efficacy study; assay type: in vivo, neonatal calves
Outline: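 Infected neonatal calves received test compound orally by dosing syringe every 12 h for 7 days at 10 mg/kg birth weight, at least 2 h after feeding. Controls were vehicle-treated calves. The negative-control calf was sham-challenged so staff stayed blinded during dosing, clinical scoring of faecal consistency and faecal qPCR for oocysts.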

C. parvum [8] = assay: Time-kill assay, nanoluciferase-expressing C. parvum; assay type: cell-based, Cryptosporidium parvum
[9] = In vivo pharmacokinetic analysis; conditions: male, Beagle, dog, plasma
Outline: as §2

[10] = Stability in intestinal S9 fraction; assay type: in vitro ADME; conditions: dog
Outline: as §1

[11] = In vivo pharmacokinetic analysis; design: species or system rat; conditions: portal vein cannulated rats, oral
[12] = Stability in intestinal S9 fraction; assay type: in vitro ADME; conditions: rat
Outline: as §1

liver and duodenum = assay: In vivo rat Comet assay; conditions: up to 2000 mg/kg/day
Outline: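 Liver and duodenum were sampled near Tmax after the second dose for the Comet assay.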

C. parvum [13] = assay: Washout assay, nanoluciferase-expressing C. parvum; assay type: cell-based, Cryptosporidium parvum; conditions: exposure 2–6 h post infection
Outline: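 HCT-8 cells were grown to ~90% confluence, then infected with 400 nanoluciferase-expressing oocysts per well. Before infection, oocysts were primed for excystation with 10 mM HCl in water (10 min, 37 °C), then 2 mM sodium taurocholate in DPBS with Ca/Mg (10 min, 16 °C). Luminescence was read over time. RLU taken soon after infection served as day 0 and was used to normalize each timepoint.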

[14] = In vivo pharmacokinetics, all tested preclinical species; conditions: male, mouse, rat, dog, plasma, po
Outline: as §2

[15] = male, C57BL/6, mouse, plasma, iv, 1 mg/kg
[16] = male, C57BL/6, mouse, plasma, po, 10 mg/kg

Sequence of hCav1.2 (P54289 957-1103): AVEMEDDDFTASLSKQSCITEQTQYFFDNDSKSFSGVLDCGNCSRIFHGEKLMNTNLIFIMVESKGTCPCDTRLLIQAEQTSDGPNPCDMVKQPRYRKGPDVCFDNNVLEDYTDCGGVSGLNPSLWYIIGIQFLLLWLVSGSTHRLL
Sequence of hCav1.2 (Q08289 whole entry, further chain): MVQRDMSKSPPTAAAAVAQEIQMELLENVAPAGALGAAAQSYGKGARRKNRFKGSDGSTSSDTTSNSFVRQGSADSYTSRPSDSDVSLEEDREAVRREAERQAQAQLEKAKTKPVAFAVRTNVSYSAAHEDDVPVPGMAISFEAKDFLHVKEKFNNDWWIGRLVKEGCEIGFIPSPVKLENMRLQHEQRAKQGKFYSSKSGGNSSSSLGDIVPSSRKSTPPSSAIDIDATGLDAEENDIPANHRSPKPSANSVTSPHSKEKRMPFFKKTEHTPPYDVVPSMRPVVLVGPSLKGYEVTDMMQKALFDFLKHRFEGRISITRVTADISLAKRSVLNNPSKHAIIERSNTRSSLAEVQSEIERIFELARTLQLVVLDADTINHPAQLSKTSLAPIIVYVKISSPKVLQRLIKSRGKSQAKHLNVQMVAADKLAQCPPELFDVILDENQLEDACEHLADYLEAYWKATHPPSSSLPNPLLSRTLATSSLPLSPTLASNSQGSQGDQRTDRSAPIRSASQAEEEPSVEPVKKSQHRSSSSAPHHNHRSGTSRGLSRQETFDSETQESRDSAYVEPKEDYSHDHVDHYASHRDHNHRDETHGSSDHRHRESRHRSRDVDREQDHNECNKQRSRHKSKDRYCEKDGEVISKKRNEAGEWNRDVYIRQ
Sequence of hCav1.2 (Q13936 whole entry): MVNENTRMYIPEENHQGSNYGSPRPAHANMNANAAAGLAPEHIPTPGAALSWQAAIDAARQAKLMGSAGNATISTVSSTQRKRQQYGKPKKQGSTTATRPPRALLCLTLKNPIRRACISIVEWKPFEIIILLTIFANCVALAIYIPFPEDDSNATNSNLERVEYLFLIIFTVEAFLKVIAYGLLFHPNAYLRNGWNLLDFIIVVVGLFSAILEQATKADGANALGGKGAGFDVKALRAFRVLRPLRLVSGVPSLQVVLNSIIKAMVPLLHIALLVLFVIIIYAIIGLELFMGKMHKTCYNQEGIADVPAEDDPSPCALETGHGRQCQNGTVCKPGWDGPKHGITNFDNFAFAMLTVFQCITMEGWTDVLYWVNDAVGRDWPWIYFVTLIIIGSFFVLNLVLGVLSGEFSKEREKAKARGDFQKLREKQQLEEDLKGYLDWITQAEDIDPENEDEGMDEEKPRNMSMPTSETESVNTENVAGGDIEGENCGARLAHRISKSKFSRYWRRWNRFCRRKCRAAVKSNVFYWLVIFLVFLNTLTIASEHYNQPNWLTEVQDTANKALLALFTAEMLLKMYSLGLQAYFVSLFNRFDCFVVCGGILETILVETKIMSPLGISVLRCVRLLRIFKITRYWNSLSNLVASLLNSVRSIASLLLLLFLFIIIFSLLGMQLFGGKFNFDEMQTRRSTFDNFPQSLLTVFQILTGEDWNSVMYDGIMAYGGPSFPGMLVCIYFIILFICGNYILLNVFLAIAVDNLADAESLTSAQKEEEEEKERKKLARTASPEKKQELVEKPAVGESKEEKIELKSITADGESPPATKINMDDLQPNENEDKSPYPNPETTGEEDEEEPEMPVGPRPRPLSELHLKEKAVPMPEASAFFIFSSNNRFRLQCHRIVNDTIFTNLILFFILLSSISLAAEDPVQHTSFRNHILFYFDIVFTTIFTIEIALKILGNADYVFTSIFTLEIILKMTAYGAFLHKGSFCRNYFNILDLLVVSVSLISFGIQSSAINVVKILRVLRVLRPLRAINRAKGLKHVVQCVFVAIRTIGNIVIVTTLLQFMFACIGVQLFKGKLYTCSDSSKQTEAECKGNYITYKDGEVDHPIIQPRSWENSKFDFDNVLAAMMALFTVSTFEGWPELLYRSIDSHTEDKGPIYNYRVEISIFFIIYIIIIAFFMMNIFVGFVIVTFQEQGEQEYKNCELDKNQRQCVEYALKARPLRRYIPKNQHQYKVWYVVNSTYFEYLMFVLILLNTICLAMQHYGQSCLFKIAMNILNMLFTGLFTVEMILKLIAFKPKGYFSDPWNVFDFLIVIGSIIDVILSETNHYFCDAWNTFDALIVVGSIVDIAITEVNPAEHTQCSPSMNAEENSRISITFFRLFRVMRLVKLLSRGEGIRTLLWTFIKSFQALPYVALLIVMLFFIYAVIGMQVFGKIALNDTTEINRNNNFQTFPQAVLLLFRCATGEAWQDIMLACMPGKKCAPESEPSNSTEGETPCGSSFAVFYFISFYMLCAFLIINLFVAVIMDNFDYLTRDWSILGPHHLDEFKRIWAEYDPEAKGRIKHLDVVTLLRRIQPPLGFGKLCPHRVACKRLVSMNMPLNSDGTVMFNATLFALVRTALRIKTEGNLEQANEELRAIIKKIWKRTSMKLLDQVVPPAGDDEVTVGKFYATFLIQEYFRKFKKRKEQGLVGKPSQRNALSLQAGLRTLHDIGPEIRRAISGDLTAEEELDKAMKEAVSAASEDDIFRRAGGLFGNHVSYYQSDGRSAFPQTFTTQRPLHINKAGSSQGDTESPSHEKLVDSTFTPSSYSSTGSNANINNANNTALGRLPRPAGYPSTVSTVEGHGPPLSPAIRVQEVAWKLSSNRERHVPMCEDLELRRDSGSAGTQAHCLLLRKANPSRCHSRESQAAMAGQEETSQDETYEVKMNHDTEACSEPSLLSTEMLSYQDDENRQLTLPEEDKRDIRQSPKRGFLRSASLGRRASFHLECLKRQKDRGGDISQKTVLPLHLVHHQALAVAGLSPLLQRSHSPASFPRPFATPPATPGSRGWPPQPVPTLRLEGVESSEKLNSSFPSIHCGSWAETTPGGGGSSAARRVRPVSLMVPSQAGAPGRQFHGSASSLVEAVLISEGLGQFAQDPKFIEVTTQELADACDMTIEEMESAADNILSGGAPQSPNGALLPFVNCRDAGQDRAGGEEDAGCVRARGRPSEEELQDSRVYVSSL
Sequence of hCav1.2 (P54289 25-956): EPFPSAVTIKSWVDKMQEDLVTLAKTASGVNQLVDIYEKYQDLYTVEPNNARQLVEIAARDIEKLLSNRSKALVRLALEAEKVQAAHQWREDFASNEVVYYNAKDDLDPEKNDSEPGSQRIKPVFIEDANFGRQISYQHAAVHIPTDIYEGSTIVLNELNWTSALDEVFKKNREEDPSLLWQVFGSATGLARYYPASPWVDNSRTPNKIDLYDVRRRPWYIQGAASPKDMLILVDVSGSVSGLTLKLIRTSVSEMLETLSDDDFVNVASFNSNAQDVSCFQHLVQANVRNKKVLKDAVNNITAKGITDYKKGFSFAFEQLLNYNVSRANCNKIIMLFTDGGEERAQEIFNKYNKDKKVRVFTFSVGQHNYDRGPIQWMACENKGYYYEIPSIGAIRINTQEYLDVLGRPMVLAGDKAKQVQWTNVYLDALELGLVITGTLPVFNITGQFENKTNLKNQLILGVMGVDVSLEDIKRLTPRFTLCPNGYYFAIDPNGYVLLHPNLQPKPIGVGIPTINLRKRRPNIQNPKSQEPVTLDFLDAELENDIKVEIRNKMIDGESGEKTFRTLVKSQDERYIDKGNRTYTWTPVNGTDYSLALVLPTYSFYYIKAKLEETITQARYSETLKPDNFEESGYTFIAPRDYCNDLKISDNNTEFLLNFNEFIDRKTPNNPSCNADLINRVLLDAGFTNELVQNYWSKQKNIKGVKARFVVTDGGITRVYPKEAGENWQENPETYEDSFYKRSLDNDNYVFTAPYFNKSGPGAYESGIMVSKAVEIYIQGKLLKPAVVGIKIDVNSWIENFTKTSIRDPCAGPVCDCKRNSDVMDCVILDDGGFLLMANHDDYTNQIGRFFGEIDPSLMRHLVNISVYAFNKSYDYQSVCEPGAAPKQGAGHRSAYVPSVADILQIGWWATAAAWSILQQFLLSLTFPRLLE

Question: For `CN(C(=O)c1ccn2ncc(-c3ccc(C(N)=O)cc3)c2c1)c1ccc(C#N)cn1` [KDU731, 3–(4-carbamoylphenyl)-N-(5-cyanopyridin-2-yl)-N-methylpyrazolo [1,5-a]pyridine-5-carboxamide, reference compound], which “% Plasma protein binding” value (Plasma protein binding) is on record?
Answer: The value was 87.7%.

Question: And the “In vitro TK6 Micronucleus (MN) test” value (TK6 cells)?
Answer: Its value is “Negative”.

Question: Which logD (Lipophilicity) does the source give for `CNC(=O)c1ccc(-c2cnn3ccc(C(=O)N(C)c4ccc(Cl)c(C(=O)OC)c4)cc23)cc1` [EDI048, methyl 2-chloro-5-(N-methyl-3-(4-(methylcarbamoyl)phenyl)pyrazolo[1,5-a]pyridine-5-carboxamido)benzoate] here?
Answer: The logD was 2.7.

Question: What about the logP (Lipophilicity) of the same compound?
Answer: The logP was 3.65.

Question: What about the half-life [1] of the same compound?
Answer: The half-life was 235 min.

Question: What about the “DNA synthesis (EdU incorporation)” value (C. parvum [2]) of the same compound?
Answer: Its value is “does not affect DNA synthesis”.

Question: What about the NOAEL at 14 days ([3]; both, beagle, dog, in vivo, po) of the same compound?
Answer: Its NOAEL at 14 days is 1000 mg/kg/day.

Question: What about the Tmax ([3]; both, beagle, dog, plasma, oral, dog toxicity study) of the same compound?
Answer: Its Tmax is ≤ 75 min.

Question: What about the AUC(0-t) ([3]; both, beagle, dog, plasma, po, 1000 mg/kg/day, EDI048 1000 mg/kg/day, day 1) of the same compound?
Answer: The AUC(0-t) was 0.459 µg·h/mL.

Question: And the AUC(0-t) ([3]; both, beagle, dog, plasma, po, 1000 mg/kg/day, EDI048 1000 mg/kg/day, day 14)?
Answer: The AUC(0-t) was 0.634 µg·h/mL.

Question: What about the Cmax ([3]; both, beagle, dog, plasma, po, 1000 mg/kg/day, Cmax, dog, EDI048 1000 mg/kg/day, day 14) of the same compound?
Answer: The Cmax was 0.169 µg/mL.

Question: What about the Tmax ([3]; both, beagle, dog, plasma, po, 1000 mg/kg/day, dog, EDI048 1000 mg/kg/day, day 1) of the same compound?
Answer: The Tmax was 57 min.

Question: And the Tmax ([3]; both, beagle, dog, plasma, po, 1000 mg/kg/day, dog, EDI048 1000 mg/kg/day, day 14)?
Answer: Its Tmax is 45 min.

Question: And the “cardiovascular findings in dogs” value ([3]; up to 1000 mg/kg/day)?
Answer: Its value is “no EDI048-related cardiovascular findings”.

Question: And the half-life [4]?
Answer: The half-life was 175 min.

Question: What about the “Permeability B–A” value [5] of the same compound?
Answer: The value was 7.92 / 12.9 / 1.62 ×10^−6 cm s^−1.

Question: And the pIC50 (hCav1.2)?
Answer: Its pIC50 is < 4.30.

Question: And the CC50 at 96 h (Cytotoxicity assay)?
Answer: Its CC50 at 96 h is 28.1 µM.

Question: And the AUC [6, 15]?
Answer: Its AUC is 668 nM·h.

Question: What about the Vd [6, 15] of the same compound?
Answer: The Vd was 1.05 L/kg.

Question: What about the clearance [6, 15] of the same compound?
Answer: Its clearance is 4 L/h/kg.

Question: And the half-life [6, 15]?
Answer: Its half-life is 25.8 min.

Question: And the AUC [6, 16]?
Answer: The AUC was 20.4 nM·h.

Question: And the Cmax [6, 16]?
Answer: The Cmax was 8.4 nM.

Question: What about the Tmax [6, 16] of the same compound?
Answer: Its Tmax is 60 min.

Question: And the bioavailability [6, 16]?
Answer: The bioavailability was 0.4%.

Question: And the Cmax ([6]; mouse, oral 1 mg/kg)?
Answer: Its Cmax is “<LLOQ”.

Question: And the Cmax ([6]; mouse, oral 3 mg/kg)?
Answer: The Cmax was “<LLOQ”.

Question: What about the tolerability in calves (C. parvum [7]; 10 mg kg^−1 every 12 h, 7 days) of the same compound?
Answer: Its tolerability in calves is “tolerated the full 7 day course of EDI048 treatment without compound-related abnormalities”.

Question: And the “faecal consistency vs vehicle-treated calves” value (C. parvum [7]; P < 0.0001)?
Answer: The value was “improved faecal consistency”.

Question: And the “faecal oocyst shedding vs vehicle-treated calves” value (C. parvum [7]; P = 0.0062)?
Answer: Its value is “shed significantly fewer oocysts”.

Question: And the “emergence of resistance during treatment” value (C. parvum [7]; calf model)?
Answer: The value was “resistance did not emerge”.

Question: What about the “time to signs of resolution of diarrhea” value (C. parvum [7]; post treatment) of the same compound?
Answer: Its value is ≤ 48 h.

Question: And the “recrudescence after cessation of treatment” value (C. parvum [7]; up to 7 days)?
Answer: The value was “No recrudescence of infection”.

Question: And the “concentration achieving maximum rate of parasite elimination” value (C. parvum [8])?
Answer: The value was ≥ 27 nM.

Question: What about the AUC ([9]; iv, 0.1 mg/kg) of the same compound?
Answer: Its AUC is 77.9 nM·h.

Question: And the Vd ([9]; iv, 0.1 mg/kg)?
Answer: The Vd was 1.54 L/kg.

Question: And the clearance ([9]; iv, 0.1 mg/kg)?
Answer: Its clearance is 2.74 L/h/kg.

Question: And the half-life ([9]; iv, 0.1 mg/kg)?
Answer: Its half-life is 33.6 min.

Question: And the AUC ([9]; po, 0.3 mg/kg)?
Answer: The AUC was 11.8 nM·h.

Question: And the Cmax ([9]; po, 0.3 mg/kg)?
Answer: The Cmax was 5.2 nM.

Question: And the Tmax ([9]; po, 0.3 mg/kg)?
Answer: The Tmax was 45 min.

Question: And the bioavailability ([9]; po, 0.3 mg/kg)?
Answer: Its bioavailability is 5.6%.

Question: And the half-life [10]?
Answer: Its half-life is > 240 min.

Question: What about the “portal vein concentration relative to systemic levels” value [11] of the same compound?
Answer: The value was ~ 40 fold.

Question: What about the half-life [12] of the same compound?
Answer: The half-life was > 240 min.

Question: What about the “In vivo rat Comet assay” value (liver and duodenum) of the same compound?
Answer: The value was “Negative^e”.

Question: And the “washout: effect of 4 h exposure on parasite growth” value (C. parvum [13])?
Answer: The value was “does not affect parasite growth”.

Question: What about the bioavailability [14] of the same compound?
Answer: The bioavailability was 0.4 to 5.6%.
